Assay results reported in ChEMBL document CHEMBL4325837, “Discovery of novel NO-releasing celastrol derivatives with Hsp90 inhibition and cytotoxic activities” (Eur J Med Chem, 2018).
Active and inactive are the calls of the source. No cut-off for these calls is given here.

Legend:
[1] = test system: A549; test: Antiproliferative activity against human A549 cells after 48 hrs by MTT assay; type: functional, cell-based; conditions: A549, 48 h
How it was run: (§1)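 MTT assay. Cells were seeded at 5.0 × 10⁴ cells/ml in 100 μL per well and grown 24 h. They were then exposed to a range of concentrations for 48 h. MTT (5 mg/ml) was added for 4 h, the supernatant was removed and DMSO was added. OD was read at 570 nm. Assays were run in triplicate and IC50 is reported as mean ± SD, n = 3.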

[2] = test system: MCF7; test: Antiproliferative activity against human MCF7 cells after 48 hrs by MTT assay; type: functional, cell-based; conditions: MCF7, 48 h; how it was run: as §1
[3] = test system: HOS; test: Antiproliferative activity against human HOS cells after 48 hrs by MTT assay; type: functional, cell-based; how it was run: as §1
[4] = test system: HepG2; test: Antiproliferative activity against human HepG2 cells after 48 hrs by MTT assay; type: functional, cell-based; conditions: HepG2, 48 h; how it was run: as §1
[5] = Drug metabolism in human A549 cells assessed as nitric oxide release at 4 uM measured up to 24 hrs; type: ADME, cell-based; conditions: a549, 24 h
How it was run: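 A549 cells were seeded at 5.0 × 10⁴ cells/ml in 100 μL wells and grown 24 h at 37 °C. Hybrids were added at 4 μM for varying times, with 24 h used for the full set. NO was measured with a Nitrate/Nitrite assay kit against a standard curve, reading OD at 550 nm. Values are the mean of three independent experiments.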

[6] = test system: A549; test: Induction of apoptosis in human A549 cells assessed as chromatin condensation at 0.3 to 1.2 uM after 48 hrs by Hoechst 33342 staining based fluorescent microscopic method; type: functional, cell-based
How it was run: (§2)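 A549 cells (4 × 10⁵ per 6 cm dish) were grown 24 h, then treated for 48 h. Cells were washed twice with PBS, stained with Hoechst 33342 (10 µg/ml) for 5 min at room temperature in the dark, and examined by fluorescence microscopy for chromatin condensation and nuclear fragmentation.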

[7] = test system: A549; test: Induction of apoptosis in human A549 cells assessed as viable cells at 1.2 uM after 48 hrs by Annexin V-FITC/propidium iodide staining-based flow cytometric analysis (reference value: 98.5%); type: functional; conditions: A549, 48 h, read-out: Activity
[8] = test system: A549; test: Induction of apoptosis in human A549 cells assessed as early apoptotic cells at 1.2 uM after 48 hrs by Annexin V-FITC/propidium iodide staining-based flow cytometric analysis (reference value: 0.5%); type: functional
[9] = test system: A549; test: Induction of apoptosis in human A549 cells assessed as late apoptotic cells at 1.2 uM after 48 hrs by Annexin V-FITC/propidium iodide staining-based flow cytometric analysis (reference value: 0.4%); type: functional
[10] = test system: A549; test: Induction of apoptosis in human A549 cells assessed as necrotic cells at 1.2 uM after 48 hrs by Annexin V-FITC/propidium iodide staining-based flow cytometric analysis (reference value: 0.6%); type: functional
[11] = test system: A549; test: Induction of apoptosis in human A549 cells assessed as viable cells at 0.3 uM after 48 hrs by Annexin V-FITC/propidium iodide staining-based flow cytometric analysis (reference value: 98.5%); type: functional; conditions: A549, 48 h, read-out: Activity
How it was run: (§3)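 A549 cells (4 × 10⁵ per 6 cm dish) were grown 24 h, then treated for 48 h. Cells were harvested, washed twice with cold PBS and resuspended in 250 μL binding buffer with 2.5 μL PI and 2.5 μL Annexin V-FITC. After 15 min at room temperature in the dark, they were analysed by flow cytometry for early and late apoptotic fractions.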

[12] = test system: A549; test: Induction of apoptosis in human A549 cells assessed as early apoptotic cells at 0.3 uM after 48 hrs by Annexin V-FITC/propidium iodide staining-based flow cytometric analysis (reference value: 0.5%); type: functional; how it was run: as §3
[13] = test system: A549; test: Induction of apoptosis in human A549 cells assessed as late apoptotic cells at 0.3 uM after 48 hrs by Annexin V-FITC/propidium iodide staining-based flow cytometric analysis (reference value: 0.4%); type: functional; how it was run: as §3
[14] = test system: A549; test: Induction of apoptosis in human A549 cells assessed as necrotic cells at 0.3 uM after 48 hrs by Annexin V-FITC/propidium iodide staining-based flow cytometric analysis (reference value: 0.6%); type: functional; how it was run: as §3
[15] = test system: A549; test: Induction of apoptosis in human A549 cells assessed as viable cells at 0.6 uM after 48 hrs by Annexin V-FITC/propidium iodide staining-based flow cytometric analysis (reference value: 98.5%); type: functional; conditions: A549, 48 h, read-out: Activity; how it was run: as §3
[16] = test system: A549; test: Induction of apoptosis in human A549 cells assessed as early apoptotic cells at 0.6 uM after 48 hrs by Annexin V-FITC/propidium iodide staining-based flow cytometric analysis (reference value: 0.5%); type: functional; how it was run: as §3
[17] = test system: A549; test: Induction of apoptosis in human A549 cells assessed as late apoptotic cells at 0.6 uM after 48 hrs by Annexin V-FITC/propidium iodide staining-based flow cytometric analysis (reference value: 0.4%); type: functional; how it was run: as §3
[18] = test system: A549; test: Induction of apoptosis in human A549 cells assessed as necrotic cells at 0.6 uM after 48 hrs by Annexin V-FITC/propidium iodide staining-based flow cytometric analysis (reference value: 0.6%); type: functional; how it was run: as §3
[19] = test system: A549; test: Induction of apoptosis in human A549 cells after 48 hrs by Annexin V-FITC/propidium iodide staining-based flow cytometric analysis; type: functional, cell-based; how it was run: as §3
[20] = test system: A549; test: Induction of apoptosis in human A549 cells assessed as nuclear fragmentation at 0.3 to 1.2 uM after 48 hrs by Hoechst 33342 staining based fluorescent microscopic method; type: functional, cell-based; how it was run: as §2
[21] = test system: A549; test: Cell cycle arrest in human A549 cells assessed as accumulation at G1 phase at 0.2 uM by after 24 hrs by RNase A/propidium iodide staining-based flow cytometric analysis (reference value: 46.97%); type: functional
[22] = test system: A549; test: Cell cycle arrest in human A549 cells assessed as accumulation at S phase at 0.2 uM by after 24 hrs by RNase A/propidium iodide staining-based flow cytometric analysis (reference value: 28.11%); type: functional
[23] = test system: A549; test: Cell cycle arrest in human A549 cells assessed as accumulation at G2 phase at 0.2 uM by after 24 hrs by RNase A/propidium iodide staining-based flow cytometric analysis (reference value: 24.84%); type: functional
[24] = test system: A549; test: Cell cycle arrest in human A549 cells assessed as accumulation at G1 phase at 0.4 uM by after 24 hrs by RNase A/propidium iodide staining-based flow cytometric analysis (reference value: 46.97%); type: functional
[25] = test system: A549; test: Cell cycle arrest in human A549 cells assessed as accumulation at S phase at 0.4 uM by after 24 hrs by RNase A/propidium iodide staining-based flow cytometric analysis (reference value: 28.11%); type: functional
[26] = test system: A549; test: Cell cycle arrest in human A549 cells assessed as accumulation at G2 phase at 0.4 uM by after 24 hrs by RNase A/propidium iodide staining-based flow cytometric analysis (reference value: 24.84%); type: functional
[27] = test system: A549; test: Cell cycle arrest in human A549 cells assessed as accumulation at G1 phase at 0.8 uM by after 24 hrs by RNase A/propidium iodide staining-based flow cytometric analysis (reference value: 46.97%); type: functional
[28] = test system: A549; test: Cell cycle arrest in human A549 cells assessed as accumulation at S phase at 0.8 uM by after 24 hrs by RNase A/propidium iodide staining-based flow cytometric analysis (reference value: 28.11%); type: functional
[29] = test system: A549; test: Cell cycle arrest in human A549 cells assessed as accumulation at G2 phase at 0.8 uM by after 24 hrs by RNase A/propidium iodide staining-based flow cytometric analysis (reference value: 24.84%); type: functional
[30] = target: T1, Heat shock protein HSP90 (Homo sapiens) (UniProt P07900+P08238); test: Inhibition of HSP90 in human A549 cells assessed as decrease in CDK4 protein expression at 0.5 to 2.5 uM after 24 hrs by Western blot analysis; type: cell-based
How it was run: (§4)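 A549 cells (5 × 10⁵ per 6 cm dish) were grown 24 h, then treated for 24 h. Cells were lysed and the lysate spun at 10,000 g for 20 min at 4 °C. Protein was adjusted to 3 mg/ml by BCA and run on 10% SDS-PAGE. Blots were probed with monoclonal antibodies for Cdk4, Hsp90, p-Akt and Akt, with β-actin as internal control.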

[31] = target: T1, Heat shock protein HSP90 (Homo sapiens); test: Inhibition of HSP90 in human A549 cells assessed as decrease in Akt phosphorylation at 0.5 to 2.5 uM after 24 hrs by Western blot analysis; type: cell-based; how it was run: as §4
[32] = target: T1, Heat shock protein HSP90 (Homo sapiens); test: Inhibition of HSP90 in human A549 cells at 0.5 to 2.5 uM after 24 hrs by Western blot analysis; type: cell-based; how it was run: as §4

**Q.** Which IC50 [1] does the source give for CC1=C(O)C(=O)C=C2C1=CC=C1[C@@]2(C)CC[C@@]2(C)[C@@H]3C[C@](C)(C(=O)NCCCOc4no[n+]([O-])c4S(=O)(=O)c4ccccc4)CC[C@]3(C)CC[C@]12C here?
**A.** The IC50 was 0.43 to 0.48 µM.

**Q.** What about the IC50 [2] of the same molecule?
**A.** Its IC50 is 0.78 µM.

**Q.** What about the IC50 [3] of the same molecule?
**A.** The IC50 was 0.51 µM.

**Q.** And the IC50 [4]?
**A.** Its IC50 is 1.41 µM.

**Q.** What about the Drug metabolism [5] of the same molecule?
**A.** Its Drug metabolism is “Metabolite_Detected”.

**Q.** What about the Activity [6] of the same molecule?
**A.** The Activity was “Active”.

**Q.** And the viability at 1.2 µM [7]?
**A.** Its viability at 1.2 µM is 46.3%.

**Q.** What about the Activity [8] of the same molecule?
**A.** The Activity was 12.9%.

**Q.** What about the Activity [9] of the same molecule?
**A.** The Activity was 31%.

**Q.** And the Activity [10]?
**A.** The Activity was 9.8%.

**Q.** What about the viability at 0.3 µM [11] of the same molecule?
**A.** The viability at 0.3 µM was 88.8%.

**Q.** What about the Activity [12] of the same molecule?
**A.** The Activity was 3.1%.

**Q.** And the Activity [13]?
**A.** Its Activity is 6.4%.

**Q.** What about the Activity [14] of the same molecule?
**A.** The Activity was 1.7%.

**Q.** And the viability at 0.6 µM [15]?
**A.** Its viability at 0.6 µM is 64.8%.

**Q.** What about the Activity [16] of the same molecule?
**A.** Its Activity is 9.9%.

**Q.** And the Activity [17]?
**A.** The Activity was 20%.

**Q.** And the Activity [18]?
**A.** Its Activity is 5.3%.

**Q.** What about the Activity [19] of the same molecule?
**A.** The Activity was “Dose-dependent effect”.

**Q.** What about the Activity [20] of the same molecule?
**A.** The Activity was “Active”.

**Q.** And the Activity [21]?
**A.** The Activity was 52.05%.

**Q.** What about the Activity [22] of the same molecule?
**A.** The Activity was 27.71%.

**Q.** And the Activity [23]?
**A.** The Activity was 21.12%.

**Q.** And the Activity [24]?
**A.** The Activity was 56.36%.

**Q.** And the Activity [25]?
**A.** Its Activity is 25.12%.

**Q.** And the Activity [26]?
**A.** Its Activity is 18.38%.

**Q.** What about the Activity [27] of the same molecule?
**A.** The Activity was 61.12%.

**Q.** And the Activity [28]?
**A.** The Activity was 25.48%.

**Q.** And the Activity [29]?
**A.** Its Activity is 16.59%.

**Q.** What about the inhibition [30] of the same molecule?
**A.** The inhibition was “Active”.

**Q.** What about the inhibition [31] of the same molecule?
**A.** The inhibition was “Active”.

**Q.** And the inhibition [32]?
**A.** Its inhibition is “inactive”.
